From ChEMBL document CHEMBL4304816, “A Novel Biphenyl-based Chemotype of Retinoid X Receptor Ligands Enables Subtype and Heterodimer Preferences” (ACS Med Chem Lett, 2019)
Each block holds one compound with its values, some of them ahead of it. Activity calls are given as the source filed them. The rule behind the calls is not given here.

How the values were obtained:
Assay type in all cases: cell-based
[1] = molecular target: T1, Retinoic acid receptor RXR-gamma (Homo sapiens, UniProt P48443); experiment: Agonist activity at Gal4-LBD fused RXRgamma (unknown origin) expressed in HEK293T cells after 14 to 16 hrs by dual-Glo luciferase assay
T1 sequence (P48443 whole entry): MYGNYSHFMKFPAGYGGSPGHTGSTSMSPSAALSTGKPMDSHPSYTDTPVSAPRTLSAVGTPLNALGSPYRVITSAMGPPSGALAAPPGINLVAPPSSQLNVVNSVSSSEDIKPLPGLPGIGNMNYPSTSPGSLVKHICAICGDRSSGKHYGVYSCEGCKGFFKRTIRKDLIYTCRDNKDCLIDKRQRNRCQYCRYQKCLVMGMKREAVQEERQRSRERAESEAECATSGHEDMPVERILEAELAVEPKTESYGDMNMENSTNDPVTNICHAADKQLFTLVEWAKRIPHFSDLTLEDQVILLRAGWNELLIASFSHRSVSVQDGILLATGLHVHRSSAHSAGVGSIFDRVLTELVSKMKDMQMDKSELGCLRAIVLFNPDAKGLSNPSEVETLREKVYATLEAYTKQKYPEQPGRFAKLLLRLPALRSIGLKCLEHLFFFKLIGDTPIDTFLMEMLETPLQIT
Summary of the method: (§1)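 Gal4-hybrid RXRα/β/γ reporter gene assays in HEK293T cells. Fold activation is the maximal fold activation versus 0.1% DMSO.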

[2] = molecular target: T2, Retinoic acid receptor RXR-gamma (Homo sapiens) (UniProt P48443); experiment: Agonist activity at Gal4-LBD fused RXRgamma (unknown origin) expressed in HEK293T cells at 0.1 to 3 uM after 14 to 16 hrs in presence of RXR antagonist HX531 by dual-Glo luciferase reporter gene assay
T2 sequence (whole entry): T1 sequence (P48443 whole entry)

[3] = molecular target: T3, Retinoic acid receptor gamma (Homo sapiens) (UniProt P13631); experiment: Agonist activity at Gal4-LBD fused RARgamma (unknown origin) expressed in HEK293T cells after at 20 uM 14 to 16 hrs by dual-Glo luciferase assay
T3 sequence (whole entry): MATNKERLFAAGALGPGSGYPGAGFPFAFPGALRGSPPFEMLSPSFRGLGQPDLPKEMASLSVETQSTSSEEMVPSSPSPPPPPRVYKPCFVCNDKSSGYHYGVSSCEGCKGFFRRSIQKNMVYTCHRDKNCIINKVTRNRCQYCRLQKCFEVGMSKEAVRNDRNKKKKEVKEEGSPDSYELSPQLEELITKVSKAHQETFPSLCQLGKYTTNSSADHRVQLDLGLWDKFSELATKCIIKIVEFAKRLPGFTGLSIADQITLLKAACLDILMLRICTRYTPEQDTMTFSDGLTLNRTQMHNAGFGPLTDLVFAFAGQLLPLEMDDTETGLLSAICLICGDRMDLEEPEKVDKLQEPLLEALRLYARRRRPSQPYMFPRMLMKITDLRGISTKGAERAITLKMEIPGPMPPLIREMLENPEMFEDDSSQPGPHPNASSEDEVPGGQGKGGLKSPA
Summary of the method: (§2)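 Gal4-hybrid reporter gene selectivity panel of related nuclear receptors (PPARα/β/γ, RARα/β/γ) in HEK293T cells. Activity is read as mean fold activation versus 0.1% DMSO vehicle, n ≥ 2.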

[4] = molecular target: T4, Peroxisome proliferator-activated receptor delta (Homo sapiens) (UniProt Q03181); experiment: Agonist activity at Gal4-LBD fused PPARbeta (unknown origin) expressed in HEK293T cells at 20 uM after 14 to 16 hrs by dual-Glo luciferase assay; summary of the method: as §2
T4 sequence (whole entry): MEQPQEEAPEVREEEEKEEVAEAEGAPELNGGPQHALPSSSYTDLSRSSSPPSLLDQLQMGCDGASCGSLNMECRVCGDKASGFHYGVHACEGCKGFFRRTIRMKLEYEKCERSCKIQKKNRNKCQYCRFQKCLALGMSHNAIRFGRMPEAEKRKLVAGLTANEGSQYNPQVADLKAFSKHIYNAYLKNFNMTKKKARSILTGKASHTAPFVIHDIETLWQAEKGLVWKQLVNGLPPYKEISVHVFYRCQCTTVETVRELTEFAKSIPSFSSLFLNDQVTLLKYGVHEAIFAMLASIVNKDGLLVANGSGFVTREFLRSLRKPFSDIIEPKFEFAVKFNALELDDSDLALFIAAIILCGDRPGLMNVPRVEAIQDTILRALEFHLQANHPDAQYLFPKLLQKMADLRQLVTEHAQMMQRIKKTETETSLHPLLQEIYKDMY

[5] = molecular target: T5, Retinoic acid receptor beta (Homo sapiens) (UniProt P10826); experiment: Agonist activity at Gal4-LBD fused RARbeta (unknown origin) expressed in HEK293T cells at 20 uM after 14 to 16 hrs by dual-Glo luciferase assay; summary of the method: as §2
T5 sequence (whole entry): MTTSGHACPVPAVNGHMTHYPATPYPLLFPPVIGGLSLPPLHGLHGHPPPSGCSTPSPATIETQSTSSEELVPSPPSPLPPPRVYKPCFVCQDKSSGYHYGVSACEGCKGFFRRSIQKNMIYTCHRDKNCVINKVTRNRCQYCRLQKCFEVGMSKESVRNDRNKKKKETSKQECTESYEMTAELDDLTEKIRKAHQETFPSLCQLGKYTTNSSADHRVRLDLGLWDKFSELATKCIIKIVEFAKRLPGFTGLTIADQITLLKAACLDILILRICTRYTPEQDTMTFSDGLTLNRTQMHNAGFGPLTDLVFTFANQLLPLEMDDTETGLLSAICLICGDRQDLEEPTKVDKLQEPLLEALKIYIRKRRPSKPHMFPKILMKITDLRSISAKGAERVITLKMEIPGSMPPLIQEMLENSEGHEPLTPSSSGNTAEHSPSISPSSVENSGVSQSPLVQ

[6] = molecular target: T6, Retinoic acid receptor RXR-beta (Homo sapiens) (UniProt P28702); experiment: Agonist activity at Gal4-LBD fused RXRbeta (unknown origin) expressed in HEK293T cells assessed as fold activation after 14 to 16 hrs by dual-Glo luciferase assay relative to untreated control; summary of the method: as §1
T6 sequence (whole entry): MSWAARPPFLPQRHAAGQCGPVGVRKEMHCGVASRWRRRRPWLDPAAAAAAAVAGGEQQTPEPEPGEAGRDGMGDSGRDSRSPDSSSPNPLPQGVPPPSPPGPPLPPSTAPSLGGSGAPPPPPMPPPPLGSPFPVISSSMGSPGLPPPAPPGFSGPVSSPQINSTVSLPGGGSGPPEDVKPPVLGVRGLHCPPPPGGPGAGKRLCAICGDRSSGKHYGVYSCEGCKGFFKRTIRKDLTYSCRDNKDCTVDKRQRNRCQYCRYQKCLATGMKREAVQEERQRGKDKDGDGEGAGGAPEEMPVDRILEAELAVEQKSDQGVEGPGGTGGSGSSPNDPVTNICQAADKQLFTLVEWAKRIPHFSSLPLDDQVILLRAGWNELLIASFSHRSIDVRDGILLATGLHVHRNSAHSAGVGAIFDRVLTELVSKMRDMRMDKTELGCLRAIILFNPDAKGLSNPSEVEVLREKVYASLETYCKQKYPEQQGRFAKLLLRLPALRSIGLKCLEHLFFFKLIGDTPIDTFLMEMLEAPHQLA

EC50 [1]: 1000 nM | Activity [2]: inactive
SMILES: Cc1cc(-c2cc(C(F)(F)F)cc(C(F)(F)F)c2)ccc1CC(=O)O

Activity [3]: Active | Activity [4]: Active | Activity [5]: Active
SMILES: Cc1cc(-c2ccc(C(=O)O)cc2)cc(C(C)(C)C)c1

fold change (FC) [6]: 38
SMILES: Cc1cc(-c2cc(C(C)(C)C)cc(C(C)(C)C)c2)ccc1C(=O)O
